Blank lines part the entries; values can stand above or below the compound they belong to. Active and inactive are the calls of the source. The rule behind the calls is not given here.
Experiments:
[1] = molecular target: BMP-2-inducible protein kinase (Homo sapiens) (UniProt Q9NSY1); experiment: Inhibition of human BIKE (34 to 329 residues) expressed in bacterial expression system assessed as enzyme activity at 10 uM by KINOMEScan assay relative to control; set-up: scale not given: the % may be the effect or the level left
Summary of the method: (§1)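 In vitro ATP-site competition binding assay (KinomeScan) across a panel of 456 kinases. Compound was tested at 1 and 10 μM. The read-out is the binding inhibition score relative to control.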

[2] = molecular target: Activin receptor type-1 (Homo sapiens) (UniProt Q04771); experiment: Inhibition of human ACVR1 (188 to 509 residues) expressed in bacterial expression system assessed as enzyme activity at 10 uM by KINOMEScan assay relative to control; set-up: scale not given: the % may be the effect or the level left; summary of the method: as §1
Activin receptor type-1 (Homo sapiens), sequence (Q04771 whole entry, the tested form may be a part): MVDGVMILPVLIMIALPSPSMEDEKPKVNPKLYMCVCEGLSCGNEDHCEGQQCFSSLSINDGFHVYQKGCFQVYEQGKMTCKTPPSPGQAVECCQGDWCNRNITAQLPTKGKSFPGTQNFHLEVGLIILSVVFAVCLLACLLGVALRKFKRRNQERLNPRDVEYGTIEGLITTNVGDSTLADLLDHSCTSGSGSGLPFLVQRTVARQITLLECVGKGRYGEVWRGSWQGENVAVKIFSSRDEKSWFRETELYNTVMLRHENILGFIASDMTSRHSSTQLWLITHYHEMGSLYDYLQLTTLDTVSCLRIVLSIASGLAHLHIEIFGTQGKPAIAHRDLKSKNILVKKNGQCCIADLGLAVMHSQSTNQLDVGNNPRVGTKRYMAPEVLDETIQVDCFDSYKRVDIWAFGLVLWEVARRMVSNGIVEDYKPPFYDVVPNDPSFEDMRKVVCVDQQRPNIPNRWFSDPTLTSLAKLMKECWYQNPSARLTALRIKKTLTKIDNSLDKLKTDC

[3] = molecular target: TGF-beta receptor type-2 (Homo sapiens) (UniProt P37173); experiment: Inhibition of human TGFBR2 (218 to 567 residues) expressed in bacterial expression system assessed as enzyme activity at 1 uM by KINOMEScan assay relative to control; set-up: scale not given: the % may be the effect or the level left
Summary of the method: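 In vitro ATP-site competition binding assay across a panel of 456 kinases, with compound tested at 1 and 10 μM.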

[4] = molecular target: Phosphoinositide 3-kinase regulatory subunit 4 (Homo sapiens) (UniProt Q99570); experiment: Binding affinity to PIK3R4 in human NCI-H358 cells at 1 uM by mass spectrometry based pull down assay; assay type: cell-based
[5] = molecular target: T-complex protein 1 subunit epsilon (Homo sapiens) (UniProt P48643); experiment: Binding affinity to CCT5 in human NCI-H358 cells at 1 uM by mass spectrometry based pull down assay; assay type: cell-based
[6] = molecular target: Actin-related protein 3 (Homo sapiens) (UniProt P61158); experiment: Binding affinity to ACTR3 in human NCI-H23 cells at 1 uM by mass spectrometry based pull down assay; assay type: cell-based
Summary of the method: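 NCI-H23 or NCI-H358 cells were grown and lysed. Lysates were incubated overnight at 4 °C with 1 μM biotinylated covalent probe or DMSO, then pulled down on streptavidin beads. Proteins were run on polyacrylamide gels and stained with Coomassie. Bands were excised, digested and identified by mass spectrometry.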

Filamin-B (Homo sapiens) = Filamin-B (Homo sapiens) (UniProt O75369); experiment: Binding affinity to FLNB in human NCI-H358 cells at 1 uM by mass spectrometry based pull down assay; assay type: cell-based
[7] = molecular target: tRNA (guanosine(18)-2'-O)-methyltransferase TARBP1 (Homo sapiens) (UniProt Q13395); experiment: Binding affinity to TARBP1 in human NCI-H358 cells at 1 uM by mass spectrometry based pull down assay; assay type: cell-based
[8] = molecular target: T1, Mitogen-activated protein kinase kinase kinase 7 (Homo sapiens) (UniProt O43318); experiment: Binding affinity to MAP3K7 in human NCI-H23 cells at 1 uM by mass spectrometry based pull down assay; assay type: cell-based
T1 sequence (whole entry): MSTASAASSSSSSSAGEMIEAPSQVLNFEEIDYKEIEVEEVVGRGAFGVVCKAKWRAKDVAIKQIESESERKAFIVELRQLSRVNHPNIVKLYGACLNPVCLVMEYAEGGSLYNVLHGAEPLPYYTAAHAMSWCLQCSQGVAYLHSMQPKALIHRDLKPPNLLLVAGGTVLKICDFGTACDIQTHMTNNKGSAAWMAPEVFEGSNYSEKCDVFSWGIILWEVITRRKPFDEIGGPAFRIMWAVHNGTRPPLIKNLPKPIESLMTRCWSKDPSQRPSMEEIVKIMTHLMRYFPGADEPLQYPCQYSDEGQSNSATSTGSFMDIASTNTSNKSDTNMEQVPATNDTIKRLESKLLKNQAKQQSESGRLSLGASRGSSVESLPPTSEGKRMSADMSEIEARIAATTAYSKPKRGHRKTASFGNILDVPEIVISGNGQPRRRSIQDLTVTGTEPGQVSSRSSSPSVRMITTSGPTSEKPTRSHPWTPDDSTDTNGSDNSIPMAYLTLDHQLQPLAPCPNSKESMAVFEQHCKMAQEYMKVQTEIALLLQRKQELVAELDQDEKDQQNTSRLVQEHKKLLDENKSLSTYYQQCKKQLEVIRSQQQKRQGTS

[9] = molecular target: Thymidylate synthase (Homo sapiens) (UniProt P04818); experiment: Binding affinity to TYMS in human NCI-H23 cells at 1 uM by mass spectrometry based pull down assay; assay type: cell-based
Thymidylate synthase (Homo sapiens), sequence (P04818 2-313 limits assumed): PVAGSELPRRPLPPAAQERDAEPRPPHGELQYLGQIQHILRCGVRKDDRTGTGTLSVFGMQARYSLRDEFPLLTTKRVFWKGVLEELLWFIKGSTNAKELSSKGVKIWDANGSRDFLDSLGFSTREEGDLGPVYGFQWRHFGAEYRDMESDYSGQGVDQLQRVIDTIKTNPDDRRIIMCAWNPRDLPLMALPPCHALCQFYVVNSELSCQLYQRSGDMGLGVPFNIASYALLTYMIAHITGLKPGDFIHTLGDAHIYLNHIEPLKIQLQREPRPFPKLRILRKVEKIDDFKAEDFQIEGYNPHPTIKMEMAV

[10] = molecular target: Protein LSM12 (Homo sapiens) (UniProt Q3MHD2); experiment: Binding affinity to LSM12 in human NCI-H23 cells at 1 uM by mass spectrometry based pull down assay; assay type: cell-based
Protein LSM12 (Homo sapiens), sequence (Q3MHD2 whole entry): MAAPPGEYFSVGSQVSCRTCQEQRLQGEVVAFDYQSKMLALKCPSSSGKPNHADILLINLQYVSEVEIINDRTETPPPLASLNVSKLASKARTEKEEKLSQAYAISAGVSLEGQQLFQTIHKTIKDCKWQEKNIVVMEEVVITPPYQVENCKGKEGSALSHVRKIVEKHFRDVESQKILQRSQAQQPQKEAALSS

[11] = molecular target: COP9 signalosome complex subunit 8 (Homo sapiens) (UniProt Q99627); experiment: Binding affinity to COPS8 in human NCI-H358 cells at 1 uM by mass spectrometry based pull down assay; assay type: cell-based
COP9 signalosome complex subunit 8 (Homo sapiens), sequence (Q99627 whole entry, one chain of several): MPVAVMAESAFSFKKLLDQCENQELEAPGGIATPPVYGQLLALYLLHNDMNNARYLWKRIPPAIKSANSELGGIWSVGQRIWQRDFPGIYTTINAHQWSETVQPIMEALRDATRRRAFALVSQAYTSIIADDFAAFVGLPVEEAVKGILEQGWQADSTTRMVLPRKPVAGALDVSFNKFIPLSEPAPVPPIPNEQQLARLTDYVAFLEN

[12] = molecular target: Dual specificity mitogen-activated protein kinase kinase 2 (Homo sapiens) (UniProt P36507); experiment: Binding affinity to MAP2K2 in human NCI-H358 cells at 1 uM by mass spectrometry based pull down assay; assay type: cell-based
[13] = molecular target: Ubiquitin carboxyl-terminal hydrolase 5 (Homo sapiens) (UniProt P45974); experiment: Binding affinity to USP5 in human NCI-H23 cells at 1 uM by mass spectrometry based pull down assay; assay type: cell-based
[14] = molecular target: DNA replication licensing factor MCM4 (Homo sapiens) (UniProt P33991); experiment: Binding affinity to MCM4 in human NCI-H358 cells at 1 uM by mass spectrometry based pull down assay; assay type: cell-based
[15] = molecular target: HCLS1-associated protein X-1 (Homo sapiens) (UniProt O00165); experiment: Binding affinity to HAX1 in human NCI-H358 cells at 1 uM by mass spectrometry based pull down assay; assay type: cell-based
HCLS1-associated protein X-1 (Homo sapiens), sequence (O00165 whole entry): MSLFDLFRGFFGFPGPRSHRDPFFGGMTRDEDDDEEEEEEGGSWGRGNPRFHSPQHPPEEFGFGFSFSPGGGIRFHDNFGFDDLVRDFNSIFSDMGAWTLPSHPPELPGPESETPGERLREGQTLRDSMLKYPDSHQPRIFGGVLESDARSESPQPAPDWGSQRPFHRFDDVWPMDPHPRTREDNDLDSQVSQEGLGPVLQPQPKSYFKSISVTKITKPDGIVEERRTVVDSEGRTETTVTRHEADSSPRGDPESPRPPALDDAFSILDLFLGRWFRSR

[16] = molecular target: Constitutive coactivator of PPAR-gamma-like protein 1 (Homo sapiens) (UniProt Q9NZB2); experiment: Binding affinity to FAM120A in human NCI-H358 cells at 1 uM by mass spectrometry based pull down assay; assay type: cell-based
Constitutive coactivator of PPAR-gamma-like protein 1 (Homo sapiens), sequence (Q9NZB2 whole entry): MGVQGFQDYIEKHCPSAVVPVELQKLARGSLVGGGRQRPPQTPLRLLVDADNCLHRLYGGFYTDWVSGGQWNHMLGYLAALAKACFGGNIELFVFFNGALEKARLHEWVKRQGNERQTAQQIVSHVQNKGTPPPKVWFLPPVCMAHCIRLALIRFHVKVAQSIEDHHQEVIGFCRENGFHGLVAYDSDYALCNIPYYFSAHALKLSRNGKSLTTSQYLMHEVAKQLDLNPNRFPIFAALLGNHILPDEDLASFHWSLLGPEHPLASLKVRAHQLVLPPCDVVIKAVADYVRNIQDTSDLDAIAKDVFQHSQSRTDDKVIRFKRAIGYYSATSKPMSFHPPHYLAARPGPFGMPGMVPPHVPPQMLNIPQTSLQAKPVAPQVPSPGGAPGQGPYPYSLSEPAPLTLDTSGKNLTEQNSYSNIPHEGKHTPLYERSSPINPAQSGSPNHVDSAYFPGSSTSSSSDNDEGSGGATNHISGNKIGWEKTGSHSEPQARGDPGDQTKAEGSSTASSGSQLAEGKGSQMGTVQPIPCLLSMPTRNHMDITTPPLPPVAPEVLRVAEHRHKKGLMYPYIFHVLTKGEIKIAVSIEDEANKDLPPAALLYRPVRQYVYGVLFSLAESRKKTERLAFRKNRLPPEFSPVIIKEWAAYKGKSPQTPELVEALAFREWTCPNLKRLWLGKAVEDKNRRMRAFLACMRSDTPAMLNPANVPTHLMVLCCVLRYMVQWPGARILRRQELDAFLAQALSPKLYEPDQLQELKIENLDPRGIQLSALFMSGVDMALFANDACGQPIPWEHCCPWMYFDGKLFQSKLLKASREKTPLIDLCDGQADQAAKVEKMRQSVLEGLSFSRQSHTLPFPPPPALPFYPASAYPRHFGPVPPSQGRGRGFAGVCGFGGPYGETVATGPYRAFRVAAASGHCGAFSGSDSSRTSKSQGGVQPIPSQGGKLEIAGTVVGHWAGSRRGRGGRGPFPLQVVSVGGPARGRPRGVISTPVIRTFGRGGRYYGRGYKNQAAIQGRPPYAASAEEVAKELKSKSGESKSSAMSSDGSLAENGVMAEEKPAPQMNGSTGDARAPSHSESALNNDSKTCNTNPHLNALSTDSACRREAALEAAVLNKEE

[17] = molecular target: Acylamino-acid-releasing enzyme (Homo sapiens) (UniProt P13798); experiment: Binding affinity to APEH in human NCI-H358 cells at 1 uM by mass spectrometry based pull down assay; assay type: cell-based
[18] = molecular target: Actin-related protein 2/3 complex subunit 5 (Homo sapiens) (UniProt O15511); experiment: Binding affinity to ARPC5 in human NCI-H358 cells at 1 uM by mass spectrometry based pull down assay; assay type: cell-based
[19] = molecular target: Poly(rC)-binding protein 1 (Homo sapiens) (UniProt Q15365); experiment: Binding affinity to PCBP1 in human NCI-H23 cells at 1 uM by mass spectrometry based pull down assay; assay type: cell-based
Poly(rC)-binding protein 1 (Homo sapiens), sequence (Q15365 whole entry): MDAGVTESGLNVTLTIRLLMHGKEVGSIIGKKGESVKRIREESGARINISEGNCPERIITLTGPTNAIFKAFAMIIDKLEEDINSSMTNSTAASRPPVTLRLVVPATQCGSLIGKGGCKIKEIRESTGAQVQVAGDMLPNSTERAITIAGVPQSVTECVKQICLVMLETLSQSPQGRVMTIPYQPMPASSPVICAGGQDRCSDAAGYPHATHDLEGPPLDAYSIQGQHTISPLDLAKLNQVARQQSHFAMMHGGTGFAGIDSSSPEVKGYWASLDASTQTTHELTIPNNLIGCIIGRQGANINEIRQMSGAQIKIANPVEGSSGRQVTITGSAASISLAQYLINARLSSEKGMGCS

[20] = molecular target: Arginine--tRNA ligase, cytoplasmic (Homo sapiens) (UniProt P54136); experiment: Binding affinity to RARS in human NCI-H358 cells at 1 uM by mass spectrometry based pull down assay; assay type: cell-based
Arginine--tRNA ligase, cytoplasmic (Homo sapiens), sequence (P54136 whole entry): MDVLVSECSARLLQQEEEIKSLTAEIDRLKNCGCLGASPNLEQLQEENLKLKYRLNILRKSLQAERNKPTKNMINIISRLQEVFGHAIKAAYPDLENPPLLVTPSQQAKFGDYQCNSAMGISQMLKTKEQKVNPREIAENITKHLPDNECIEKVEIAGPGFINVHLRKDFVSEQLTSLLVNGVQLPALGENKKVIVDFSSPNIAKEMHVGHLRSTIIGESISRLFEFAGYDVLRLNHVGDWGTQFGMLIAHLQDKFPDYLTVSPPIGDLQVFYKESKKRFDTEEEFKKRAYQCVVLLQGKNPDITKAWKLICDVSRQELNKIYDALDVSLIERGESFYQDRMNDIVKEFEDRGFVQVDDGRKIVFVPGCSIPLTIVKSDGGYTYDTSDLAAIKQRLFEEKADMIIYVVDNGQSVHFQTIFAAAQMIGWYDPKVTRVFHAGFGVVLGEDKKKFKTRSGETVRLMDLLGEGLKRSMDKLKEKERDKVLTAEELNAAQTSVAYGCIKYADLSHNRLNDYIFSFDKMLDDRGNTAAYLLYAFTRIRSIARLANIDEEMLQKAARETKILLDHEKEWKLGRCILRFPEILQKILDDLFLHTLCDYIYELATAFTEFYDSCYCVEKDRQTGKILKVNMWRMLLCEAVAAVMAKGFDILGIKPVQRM

NCI-H358 = experiment: Binding affinity to XRCC5 in human NCI-H358 cells at 1 uM by mass spectrometry based pull down assay; assay type: cell-based
[21] = molecular target: Mitotic interactor and substrate of PLK1 (Homo sapiens) (UniProt Q8IVT2); experiment: Binding affinity to MISP in human NCI-H358 cells at 1 uM by mass spectrometry based pull down assay; assay type: cell-based
[22] = molecular target: Serine/threonine-protein kinase Nek1 (Homo sapiens) (UniProt Q96PY6); experiment: Inhibition of NEK1 in human SKCO1 cells at 1 uM after 4 hrs using biotin labeled DIKSQNIFLTK probe by mass-spectrometric analysis relative to control; assay type: cell-based
Serine/threonine-protein kinase Nek1 (Homo sapiens), sequence (Q96PY6 whole entry): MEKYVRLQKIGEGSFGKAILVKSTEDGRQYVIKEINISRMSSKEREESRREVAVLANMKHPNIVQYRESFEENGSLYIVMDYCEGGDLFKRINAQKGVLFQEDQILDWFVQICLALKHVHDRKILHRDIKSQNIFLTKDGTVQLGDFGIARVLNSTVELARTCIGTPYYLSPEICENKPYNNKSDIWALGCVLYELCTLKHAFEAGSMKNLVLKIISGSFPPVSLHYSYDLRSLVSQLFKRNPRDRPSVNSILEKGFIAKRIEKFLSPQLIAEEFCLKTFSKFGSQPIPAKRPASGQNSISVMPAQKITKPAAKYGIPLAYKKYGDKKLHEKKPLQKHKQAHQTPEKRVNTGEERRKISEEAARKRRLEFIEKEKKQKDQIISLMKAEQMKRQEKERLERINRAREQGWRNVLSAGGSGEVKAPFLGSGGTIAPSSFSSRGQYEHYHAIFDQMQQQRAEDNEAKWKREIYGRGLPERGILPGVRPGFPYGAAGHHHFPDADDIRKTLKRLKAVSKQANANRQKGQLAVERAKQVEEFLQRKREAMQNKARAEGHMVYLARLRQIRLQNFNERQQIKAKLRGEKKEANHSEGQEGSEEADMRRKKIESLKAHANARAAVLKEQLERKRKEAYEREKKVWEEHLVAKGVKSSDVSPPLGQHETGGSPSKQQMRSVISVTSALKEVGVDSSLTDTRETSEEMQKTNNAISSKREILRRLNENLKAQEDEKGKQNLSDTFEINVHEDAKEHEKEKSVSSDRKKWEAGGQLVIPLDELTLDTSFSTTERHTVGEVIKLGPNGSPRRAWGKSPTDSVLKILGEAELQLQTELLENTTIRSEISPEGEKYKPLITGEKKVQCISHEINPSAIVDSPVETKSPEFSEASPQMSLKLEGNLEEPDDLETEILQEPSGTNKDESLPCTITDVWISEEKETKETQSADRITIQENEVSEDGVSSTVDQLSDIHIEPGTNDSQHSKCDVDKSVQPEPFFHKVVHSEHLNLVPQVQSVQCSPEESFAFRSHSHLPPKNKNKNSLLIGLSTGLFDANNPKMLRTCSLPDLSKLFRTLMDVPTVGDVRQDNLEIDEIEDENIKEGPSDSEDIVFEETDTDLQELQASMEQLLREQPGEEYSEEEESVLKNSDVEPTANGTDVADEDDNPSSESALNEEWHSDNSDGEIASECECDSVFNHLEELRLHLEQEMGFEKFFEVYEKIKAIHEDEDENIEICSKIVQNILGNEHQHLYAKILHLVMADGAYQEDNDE

SMILES: COc1cc(O)c2c(c1)/C=C/C[C@H](O)[C@H](O)C(=O)/C=C\C[C@H](C)OC2=O
- Activity [1]: 3.8%
- Activity [2]: 1.9%
- Activity [3]: 3.8%

- Activity [4]: Active
- Activity [5]: Active
- Activity [6]: Active
- Activity (Filamin-B (Homo sapiens)): Active
- Activity [7]: Active
- Activity [8]: Active
- Activity [9]: Active
- Activity [10]: Active
- Activity [11]: Active
- Activity [12]: Active
- Activity [13]: Active
- Activity [14]: Active
- Activity [15]: Active
- Activity [16]: Active
- Activity [17]: Active
- Activity [18]: Active
- Activity [19]: Active
- Activity [20]: Active
- Activity [21]: Active
SMILES: C=CC(=O)Nc1ccccc1Nc1nc(Nc2ccc(N3CCN(CCOCCOCCOCCNC(=O)CCCC[C@@H]4SC[C@@H]5NC(=O)N[C@@H]54)CC3)cc2)ncc1Cl
- Activity (NCI-H358): Active

SMILES: C=CC(=O)Nc1ccccc1Oc1nc(Nc2cnn(CCOC)c2)ncc1Cl
- inhibition [22]: -7.4%
